According to ChEMBL document CHEMBL1139230, “New beta-alanine derivatives are orally available glucagon receptor antagonists” (J Med Chem, 2007):
Active and inactive are the calls of the source. The rule behind the calls is not given here.

Experiments:
Liver microsomes = assay: Metabolic turnover in rat liver microsomes at 10 uM; type: ADME, Microsome
How it was run: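 Metabolic rate estimated by incubating compounds with rat liver microsomes, used to rank metabolic stability.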

Glucagon receptor [1] = molecular target: Glucagon receptor (Homo sapiens, UniProt P47871); assay: Inhibition of human cloned glucagon receptor expressed in BHK cells; type: cell-based
Sequence of Glucagon receptor (Homo sapiens, UniProt P47871) (P47871 whole entry): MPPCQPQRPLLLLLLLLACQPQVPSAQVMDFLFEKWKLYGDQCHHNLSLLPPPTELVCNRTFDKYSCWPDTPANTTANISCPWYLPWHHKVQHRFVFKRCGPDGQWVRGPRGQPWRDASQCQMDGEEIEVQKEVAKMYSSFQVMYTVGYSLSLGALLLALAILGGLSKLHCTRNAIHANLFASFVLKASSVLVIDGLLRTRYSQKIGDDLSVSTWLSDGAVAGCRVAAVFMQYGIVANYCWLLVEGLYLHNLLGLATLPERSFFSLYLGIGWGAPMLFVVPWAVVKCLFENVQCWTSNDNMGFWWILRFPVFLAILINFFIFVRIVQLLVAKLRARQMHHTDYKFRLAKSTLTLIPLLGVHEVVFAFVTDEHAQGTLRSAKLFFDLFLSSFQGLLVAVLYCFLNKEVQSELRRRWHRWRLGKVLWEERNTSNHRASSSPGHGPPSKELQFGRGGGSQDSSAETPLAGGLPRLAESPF
How it was run: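 Binding performed on plasma membranes from BHK cells expressing the cloned human glucagon receptor; IC50 values determined.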

[2] = Bioavailability in orally dosed dog; type: ADME, organism-based, Canis lupus familiaris; details: in vivo, po
How it was run: (§1)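 Dogs dosed orally and intravenously; oral availability and half-life after iv dosing determined.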

[3] = Metabolic stability in iv dosed dog; type: ADME, organism-based, Canis lupus familiaris; details: in vivo; how it was run: as §1
Glucagon receptor [4] = molecular target: Glucagon receptor (Rattus norvegicus, UniProt P30082); assay: Inhibition of rat glucagon receptor
Sequence of Glucagon receptor (Rattus norvegicus, UniProt P30082) (P30082 whole entry): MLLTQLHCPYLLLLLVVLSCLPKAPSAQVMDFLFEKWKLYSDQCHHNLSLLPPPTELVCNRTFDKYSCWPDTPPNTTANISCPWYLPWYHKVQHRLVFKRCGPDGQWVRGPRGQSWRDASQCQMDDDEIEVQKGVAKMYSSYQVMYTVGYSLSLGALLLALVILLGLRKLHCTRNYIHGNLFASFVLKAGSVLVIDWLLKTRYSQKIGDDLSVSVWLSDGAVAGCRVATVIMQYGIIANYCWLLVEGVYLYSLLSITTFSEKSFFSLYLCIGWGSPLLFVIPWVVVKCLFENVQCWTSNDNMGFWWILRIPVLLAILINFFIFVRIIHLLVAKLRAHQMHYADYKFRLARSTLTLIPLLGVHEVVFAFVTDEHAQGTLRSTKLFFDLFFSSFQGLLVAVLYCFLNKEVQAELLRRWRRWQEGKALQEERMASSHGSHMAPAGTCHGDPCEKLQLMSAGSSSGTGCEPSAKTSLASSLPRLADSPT

Rattus norvegicus [5] = assay: Reduction of blood glucose level in glucagon-challenged iv dosed Sprague-dawley rat at > 3 mg/kg; type: functional, organism-based; parameters: dose 3 mg/kg
How it was run: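 Anesthetized rats received the compound intravenously across a range of doses 5 min before a 3 µg/kg glucagon load. The rise in blood glucose was followed.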

[6] = molecular target: Glucagon-like peptide 1 receptor (Homo sapiens, UniProt P43220); assay: Inhibition of GLP1 receptor
Sequence of Glucagon-like peptide 1 receptor (P43220 whole entry): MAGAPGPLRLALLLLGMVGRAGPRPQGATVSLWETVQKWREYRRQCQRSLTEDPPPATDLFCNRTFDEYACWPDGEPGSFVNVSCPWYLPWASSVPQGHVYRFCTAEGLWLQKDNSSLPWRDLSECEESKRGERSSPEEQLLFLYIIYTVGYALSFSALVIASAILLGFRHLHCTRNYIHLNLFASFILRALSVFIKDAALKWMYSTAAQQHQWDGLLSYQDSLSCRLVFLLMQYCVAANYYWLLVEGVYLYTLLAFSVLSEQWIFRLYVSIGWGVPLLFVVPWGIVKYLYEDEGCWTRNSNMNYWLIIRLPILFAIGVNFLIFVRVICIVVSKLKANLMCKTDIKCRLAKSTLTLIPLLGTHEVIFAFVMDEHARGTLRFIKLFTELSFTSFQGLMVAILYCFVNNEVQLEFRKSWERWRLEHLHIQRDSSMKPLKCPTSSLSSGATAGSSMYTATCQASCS

Homo sapiens = species on record: Homo sapiens; assay: Selectivity for glucagon receptor over GLP1 receptor
[7] = Bioavailability in rat at 4 mg/kg, po; type: ADME, organism-based; details: in vivo
How it was run: (§2)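 Rats given the compound at 4 mg/kg orally and 2 mg/kg intravenously. Plasma profiles yielded Cmax, Tmax, AUC, oral availability (F) and plasma half-life; half-life was taken from the iv dose.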

[8] = Metabolic stability in rat at 2 mg/kg, iv; type: ADME, organism-based; parameters: dose 2 mg/kg, route intravenous; details: in vivo; how it was run: as §2
Rattus norvegicus [9] = assay: AUC in rat at 4 mg/kg, po and 2 mg/kg, iv; type: ADME, organism-based, Plasma; details: in vivo; how it was run: as §2
[10] = Cmax in rat at 4 mg/kg, po and 2 mg/kg, iv; type: ADME, organism-based; details: in vivo; how it was run: as §2
[11] = Tmax in rat at 4 mg/kg, po and 2 mg/kg, iv; type: ADME, organism-based; details: in vivo; how it was run: as §2
Rattus norvegicus [12] = assay: Reduction of blood glucose level in glucagon-challenged iv dosed Sprague-Dawley rat; type: functional, organism-based
How it was run: (§3)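 Rats were anesthetized and given the compound intravenously over a range of doses, 5 min before an exogenous glucagon load of 3 µg/kg. The read-out was the glucagon-stimulated rise in blood glucose.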

Mus musculus [13] = assay: Reduction of blood glucose level in Umea ob/ob mouse at 100 mg/kg, po after 24 hrs; type: functional
How it was run: (§4)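 ob/ob mice (n = 6 per group), vehicle or compound at 100 mg/kg po. Blood glucose was measured before dosing and again at 2, 4, 6 and 24 h; the change from the predose value was reported.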

Mus musculus [14] = assay: Reduction of blood glucose level in Umea ob/ob mouse at 100 mg/kg, po after 6 hrs; type: functional; how it was run: as §4
Mus musculus [15] = assay: Reduction of blood glucose level in Umea ob/ob mouse at 100 mg/kg, po after 4 hrs; type: functional; how it was run: as §4
Mus musculus [16] = assay: Reduction of blood glucose level in Umea ob/ob mouse at 100 mg/kg, po after 2 hrs; type: functional; how it was run: as §4
Mus musculus [17] = assay: Reduction in cumulative food intake in Umea ob/ob mouse at 100 mg/kg, po; type: functional
How it was run: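 ob/ob mice given vehicle or compound at 100 mg/kg po; cumulative food intake per mouse recorded from 6 to 24 h postdose.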

Mus musculus [18] = assay: Blood glucose level in Umea ob/ob mouse at 100 mg/kg, po
Rattus norvegicus [19] = assay: Reduction of blood glucose level in glucagon-challenged iv dosed Sprague-Dawley rat at 3 mg/kg; type: functional, organism-based; parameters: dose 3 mg/kg; how it was run: as §3

## CC(C)(C)[C@H]1CC[C@H](N(Cc2ccc(C(=O)NCCC(=O)O)cc2)C(=O)Nc2ccc(C#N)cc2OC(F)(F)F)CC1
Liver microsomes
  Activity: 130 pmol/min

## CC(C)(C)[C@H]1CC[C@H](N(Cc2ccc(C(=O)NCCC(=O)O)cc2)C(=O)Nc2ccc(OC(F)(F)F)cc2C#N)CC1
Glucagon receptor [1]
  IC50: 56 nM
Liver microsomes
  Activity: 63 pmol/min

## CC(C)(C)[C@H]1CC[C@H](N(Cc2ccc(C(=O)NCCC(=O)O)cc2)C(=O)Nc2ccc(Cl)c(Cl)c2)CC1
Liver microsomes
  Activity: 232 pmol/min

## CCCCc1ccc(NC(=O)N(Cc2ccc(C(=O)NCCC(=O)O)cc2)C2Cc3ccccc3C2)cc1
Glucagon receptor [1]
  IC50: 179 nM

## O=C(O)CCNC(=O)c1ccc(CN(C(=O)Nc2ccc(OC(F)(F)F)cc2)C2CCC(C(=O)O)CC2)cc1 (centres undefined)
Glucagon receptor [1]
  IC50: > 10000 nM

## CC(C)(C)C1CCC(N(Cc2ccc(C(=O)NCC(=O)NO)cc2)C(=O)Nc2ccc(OC(F)(F)F)cc2)CC1 (centres undefined)
Glucagon receptor [1]
  IC50: 2960 nM

## CC(C)(CC(=O)O)NC(=O)c1ccc(CN(C(=O)Nc2ccc(OC(F)(F)F)cc2)C2CCC(C(C)(C)C)CC2)cc1 (centres undefined)
Glucagon receptor [1]
  IC50: > 10000 nM

## CC(C)(C)C1CCC(N(Cc2ccc(C(=O)NCC(=O)O)cc2)C(=O)Nc2ccc(OC(F)(F)F)cc2)CC1 (centres undefined)
Glucagon receptor [1]
  IC50: 1700 nM

## CC(C)(C)C1CCC(N(Cc2ccc(C(=O)NCCC(N)=O)cc2)C(=O)Nc2ccc(OC(F)(F)F)cc2)CC1 (centres undefined)
Glucagon receptor [1]
  IC50: > 10000 nM

## O=C(O)CCNC(=O)c1ccc(CN(C(=O)Nc2cc(Cl)cc(Cl)c2)c2ccc(C3=CCCCC3)cc2)cc1
[2]
  bioavailability: 65%
[3]
  half-life: 1.53 h
Glucagon receptor [4]
  IC50: 122 nM
Rattus norvegicus [5]
  Activity: Active
Glucagon receptor [1]
  IC50: 27 nM
[6]
  IC50: 4900 nM
Homo sapiens
  Selectivity ratio: 180
[7]
  bioavailability: 69%
[8]
  half-life: 1.37 h
Rattus norvegicus [9]
  AUC: 2970 ng·h/mL
[10]
  Cmax: 275 ng/mL
[11]
  Tmax: 1 h
Rattus norvegicus [12]
  Activity: Dose-dependent effect
Mus musculus [13]
  Activity: 1.8 mM
Mus musculus [14]
  Activity: 9.5 mM
Mus musculus [15]
  Activity: 8.4 mM
Mus musculus [16]
  Activity: 6.8 mM
Mus musculus [17]
  Activity: 8.4 g
Mus musculus [18]
  Activity: 18.3 mM

## CC(C)(C)C1CCC(N(Cc2ccc(C(=O)N3CCCC(C(=O)O)C3)cc2)C(=O)Nc2ccc(OC(F)(F)F)cc2)CC1 (centres undefined)
Glucagon receptor [1]
  IC50: 1000 nM

## CC(C)(C)C1CCC(N(Cc2ccc(C(=O)NCCCC(=O)O)cc2)C(=O)Nc2ccc(OC(F)(F)F)cc2)CC1 (centres undefined)
Glucagon receptor [1]
  IC50: > 10000 nM

## O=C(O)CCNC(=O)c1ccc(CN(C(=O)Nc2ccc(SC(F)(F)F)cc2)C2Cc3ccccc3C2)cc1
Glucagon receptor [1]
  IC50: 262 nM

## CCCCC(CC)N(Cc1ccc(C(=O)NCCC(=O)O)cc1)C(=O)Nc1ccc(OC(F)(F)F)cc1 (centres undefined)
Glucagon receptor [1]
  IC50: 141 nM

## CC(C)(C)[C@H]1CC[C@H](N(Cc2ccc(C(=O)NCCC(=O)O)cc2)C(=O)Nc2ccc(C#N)cc2)CC1
Glucagon receptor [1]
  IC50: 1050 nM

## CC(C)(C)[C@H]1CC[C@H](N(Cc2ccc(C(=O)NCCC(=O)O)cc2)C(=O)Nc2ccc(OC(F)(F)F)cc2)CC1
[2]
  bioavailability: 10%
[3]
  half-life: 1.68 h
Glucagon receptor [4]
  IC50: 56 nM
Glucagon receptor [1]
  IC50: 55 nM
[6]
  IC50: 1000 nM
Liver microsomes
  Activity: 100 pmol/min
[7]
  bioavailability: 17%
[8]
  half-life: 1.5 h
Rattus norvegicus [9]
  AUC: 217 ng·h/mL
[10]
  Cmax: 106 ng/mL
[11]
  Tmax: 1 h
Rattus norvegicus [12]
  Activity: Dose-dependent effect
Rattus norvegicus [19]
  Activity: Active

## CC(C)c1ccc(NC(=O)N(Cc2ccc(C(=O)NCCC(=O)O)cc2)[C@H]2CC[C@H](C(C)(C)C)CC2)cc1
Glucagon receptor [1]
  IC50: 35 nM
Liver microsomes
  Activity: 283 pmol/min
[7]
  bioavailability: 2%
[8]
  half-life: 0.333 h
Rattus norvegicus [9]
  AUC: 43.3 ng·h/mL
[10]
  Cmax: 40 ng/mL
[11]
  Tmax: 0.25 h

## O=C(O)CCNC(=O)c1ccc(CN(C(=O)Nc2ccc(OC(F)(F)F)cc2)c2ccc(C3CCCCC3)cc2)cc1
Glucagon receptor [1]
  IC50: 61 nM
[7]
  bioavailability: 54%
[8]
  half-life: 1.07 h
Rattus norvegicus [9]
  AUC: 1600 ng·h/mL
[10]
  Cmax: 316 ng/mL
[11]
  Tmax: 4 h

## COC1CCC(N(Cc2ccc(C(=O)NCCC(=O)O)cc2)C(=O)Nc2ccc(OC(F)(F)F)cc2)CC1 (centres undefined)
Glucagon receptor [1]
  IC50: > 10000 nM

## O=C(O)CCNC(=O)c1ccc(CN(CCC(c2ccccc2)c2ccccc2)C(=O)c2ccc(Cl)nc2)cc1
Glucagon receptor [1]
  IC50: 7000 nM
[6]
  IC50: 100000 nM

## COCCCNC(=O)c1ccc(CN(C(=O)Nc2ccc(OC(F)(F)F)cc2)C2CCC(C(C)(C)C)CC2)cc1 (centres undefined)
Glucagon receptor [1]
  IC50: > 10000 nM

## CCCC1CCC(N(Cc2ccc(C(=O)NCCC(=O)O)cc2)C(=O)Nc2ccc(OC(F)(F)F)cc2)CC1 (centres undefined)
Glucagon receptor [1]
  IC50: 122 nM

## CC(C)(C)[C@H]1CC[C@H](N(Cc2ccc(C(=O)NCCC(=O)O)cc2)C(=O)Nc2cc(C(F)(F)F)cc(C(F)(F)F)c2)CC1
Liver microsomes
  Activity: 139 pmol/min

## O=C(O)CCNC(=O)c1ccc(CN(C(=O)Nc2ccc(OC(F)(F)F)cc2)C2CCC(C(=O)NCC3CC3)CC2)cc1 (centres undefined)
Glucagon receptor [1]
  IC50: > 10000 nM

## O=C(O)CCNC(=O)c1ccc(CN(CC(c2ccccc2)c2ccccc2)C(=O)c2csc3ccc(Cl)cc23)cc1
Glucagon receptor [1]
  IC50: 116 nM

## CNC(=O)C1CCC(N(Cc2ccc(C(=O)NCCC(=O)O)cc2)C(=O)Nc2ccc(OC(F)(F)F)cc2)CC1 (centres undefined)
Glucagon receptor [1]
  IC50: > 10000 nM
